Results of several laboratories.
Each line is one published result; the experiments were not run side by side.
Target: Activin receptor type-1B (ACVR1B, Homo sapiens, UniProt P36896)
Sequence (P36896 24-505, as in one of the studies): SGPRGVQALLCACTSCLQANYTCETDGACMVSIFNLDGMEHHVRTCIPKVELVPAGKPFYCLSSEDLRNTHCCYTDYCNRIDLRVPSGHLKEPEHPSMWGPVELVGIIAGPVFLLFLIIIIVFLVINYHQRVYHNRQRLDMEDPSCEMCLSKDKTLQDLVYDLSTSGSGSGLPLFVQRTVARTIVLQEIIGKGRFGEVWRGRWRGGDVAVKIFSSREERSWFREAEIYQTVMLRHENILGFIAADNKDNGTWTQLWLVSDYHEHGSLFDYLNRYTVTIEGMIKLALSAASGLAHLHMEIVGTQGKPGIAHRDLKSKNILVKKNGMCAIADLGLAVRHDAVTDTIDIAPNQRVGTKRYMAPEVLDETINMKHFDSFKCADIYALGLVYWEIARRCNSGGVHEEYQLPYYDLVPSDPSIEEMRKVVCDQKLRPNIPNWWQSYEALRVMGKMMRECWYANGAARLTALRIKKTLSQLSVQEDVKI

| Compound | read-out | method | concentration | remaining binding |
| --- | --- | --- | --- | --- |
| C[C@H]1CCN(c2nccc(-c3cnn4ncccc34)n2)C1 | binding | – | 1 µM | 71% |
| COc1cnc(Nc2cccc(S(N)(=O)=O)c2)nc1N1CCN(c2ccccc2)CC1 | binding | competition with immobilised ligand | 1 µM | 98% |
| O=C(Nc1c[nH]nc1C(=O)NC1CCNCC1)c1cc(F)cc(F)c1 | binding | competition with immobilised ligand | 1 µM | 90% |
| CC(C)CC(=O)N1CCc2nc(-c3ccc(Br)cc3)nc(N(C)Cc3ccccc3)c2C1 | cell-free assay | competition with immobilised ligand | 0.1 µM | 89% |
| C=CC(=O)N1CCC(C(=O)NCC(=O)N2CCN(c3nc(-c4cnc(N)nc4C(F)F)nc(N4CCOCC4)n3)CC2)CC1 | binding | competition with immobilised ligand | 1 µM | 82% |
| CN(C)c1nccc(-c2cnn3ncccc23)n1 | binding | – | 1 µM | 96% |
| O=C(Nc1cnc(Oc2ccc(F)cc2)nc1)N1CCc2ncccc2[C@@H]1c1ccc(F)cc1 | cell-free assay | competition with immobilised ligand | 1 µM | 100% |
| CN(c1nccc(-c2cnn3ncccc23)n1)C1CC1 | binding | – | 1 µM | 100% |
| Cc1cnc(Nc2ccc(C(=O)N3CCC(N4CCCC4)CC3)cc2)nc1-c1cc2ccccc2s1 | binding | competition with immobilised ligand | 1 µM | 33% |
| Cc1nc(N2CC[C@@H](O)C2)ncc1-c1cc(C(F)(F)F)cc2[nH]ncc12 | cell-free assay | competition with immobilised ligand | 1 µM | 100% |
| COc1ccnn2ncc(-c3ccnc(N(C)C)n3)c12 | binding | – | 1 µM | 85% |
| C[C@@H]1CN(c2ccc3ncc(-c4ccc5[nH]nc(C6CC6)c5c4)n3n2)C[C@H](C)O1 | binding | competition with immobilised ligand | 50 nM | 100% |
| FC(F)(F)Oc1cccc(-c2cnc3ccc(-c4ccncc4)nn23)c1 | cell-free assay | competition with immobilised ligand | 5 µM | 85% |
| O=C(NS(=O)(=O)c1ccc(NCC2CCOCC2)c([N+](=O)[O-])c1)c1ccc(N2CCN(Cc3ccc(C(F)(F)F)cc3-c3ccc(Cl)cc3)CC2)cc1Oc1cnc2[nH]ccc2c1 | cell-free assay | competition with immobilised ligand | 1 µM | 59% |
| O=C(c1ccc(Nc2ncc(Cl)c(-c3cc4ccccc4s3)n2)cc1)N1CCC(N2CCCC2)CC1 | binding | competition with immobilised ligand | 1 µM | 48% |
| COc1ccc2c(c1)O[C@@H](c1ccc(OC)c(OC)c1)C[C@H]2NC(=O)C1(c2ccc3c(c2)OC(F)(F)O3)CC1 | cell-free assay | competition with immobilised ligand | 1 µM | 67% |
| N[C@H]1CCN(c2nccc(-c3cnn4ncccc34)n2)C1 | binding | – | 1 µM | 77% |
